Measurements from ChEMBL document CHEMBL1133253, “Improved antibacterial activities of coumarin antibiotics bearing 5',5'-dialkylnoviose: biological activity of RU79115” (Bioorg Med Chem Lett, 2000).
Values after ≈ are worked out from the molar mass of the structure shown.

What was measured:
[1] = Tested for Cmax value at the dose of 10 mg/kg when administered perorally in mouse; type: ADME, organism-based; design: dose 10 mg/kg, route oral; conditions: in vivo, po
How it was run: (§1)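 Mouse pharmacokinetics used 10 mg/kg given IV and PO. Tmax and Cmax (µg/ml) come from oral dosing, half-life is in hours, and oral bioavailability is F%.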

Mus musculus [2] = assay: Protective dose of orally administered compound against intraperitoneally-induced septicaemia model (Staphylococcus aureus GR56 strain resistant to oxacillin) in murine; type: functional; conditions: po, read-out: PD50
How it was run: (§2)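 PD50 was measured in a murine septicaemia model, with infection induced intraperitoneally with the named Gram-positive strain. Test compound was given orally and the PD50 was calculated by the probit method.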

Mus musculus [3] = assay: Protective dose of orally administered compound against intraperitoneally-induced septicaemia model (Streptococcus agalactiae B1HT3 strain) in murine; conditions: po, read-out: PD50
[4] = Minimum inhibitory concentration evaluated against pneumococci resistant to penicillin [29]*; type: functional
Staphylococcus aureus [5] = assay: Minimum inhibitory concentration of the orally administered compound evaluated against Staphylococcus aureus GO3 strain in mice; type: functional
Enterococcus faecium [6] = assay: Minimum inhibitory concentration of the orally administered compound evaluated against vancomycin resistant Enterococci faecium D3HT12 strain in mice; type: functional
Mus musculus [7] = assay: Protective dose of orally administered compound against intraperitoneally-induced septicaemia model (vancomycin resistant Enterococci faecium D3HM4 strain ) in murine; type: functional; conditions: po, read-out: PD50
How it was run: (§3)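 Mice infected intraperitoneally to induce septicaemia, then given the compound by mouth. PD50 was calculated by the probit method.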

Enterococcus faecium [8] = assay: Tested for in vitro antibacterial activity against Enterococcus faecium 02D31P2 vancomycin teicoplanin erythromycin resistance phenotype; type: functional
Staphylococcus aureus [9] = assay: Minimum inhibitory concentration of the orally administered compound evaluated against Staphylococcus aureus GR56 strain resistant to oxacillin in mice; type: functional
Mus musculus [10] = assay: Protective dose of orally administered compound against intraperitoneally-induced septicaemia model (vancomycin resistant Enterococci faecium D3HT12 strain ) in murine; type: functional; conditions: po, read-out: PD50; how it was run: as §3
Enterococcus faecalis = assay: Minimum inhibitory concentration of the orally administered compound evaluated against Enterococci faecalis D2HT6 strain in mice; type: functional
Staphylococcus sp. [11] = assay: In vitro anti-staphylococcal activity against Staphylococcus species [91]* expressed as geometric mean; type: functional
How it was run: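 Two-fold agar-dilution MICs (µg/mL) were run on a panel of staphylococcal isolates and summarised as the geometric mean across strains.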

Enterococcus [12] = assay: In vitro anti-enterococcal activity against enterococci species susceptible to vancomycin [26]* expressed as geometric mean; type: functional
Staphylococcus sp. [13] = assay: Minimum inhibitory concentration evaluated against Staphylococcus species resistant to ofloxacin [59]*; type: functional
How it was run: (§4)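 Two-fold agar dilution MIC, in µg/mL, against Staphylococcus panels grouped by resistance phenotype (oxacillin and/or ofloxacin resistant). Per-panel values are reported as the geometric mean and MIC90 across strains; the strain count per panel is given in brackets.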

Mus musculus [14] = assay: Protective dose of orally administered compound against intraperitoneally-induced septicaemia model (vancomycin resistant Enterococci faecium D3AP9 strain ) in murine; type: functional; conditions: po, read-out: PD50; how it was run: as §2
Enterococcus [15] = assay: Minimum inhibitory concentration evaluated against enterococci species resistant to vancomycin and teicoplanin [17]*; type: functional
Mus musculus [16] = assay: Protective dose of orally administered compound against intraperitoneally-induced septicaemia model (Staphylococcus aureus HT-17 strain) in murine; type: functional; conditions: po, read-out: PD50; how it was run: as §2
Mus musculus [17] = assay: Protective dose of orally administered compound against intraperitoneally-induced septicaemia model (Enterococci faecalis D2HT6 strain) in murine; type: functional; conditions: po, read-out: PD50; how it was run: as §2
Streptococcus sp. [18] = assay: Minimum inhibitory concentration evaluated against Streptococci species [38]*; type: functional
[19] = Tested for half life at the dose of 10 mg/kg when administered intravenously; type: ADME, organism-based; design: dose 10 mg/kg, route intravenous; conditions: mouse, in vivo, iv; how it was run: as §1
[20] = Tested for Tmax value at the dose of 10 mg/kg when administered perorally in mouse; type: ADME, organism-based; design: dose 10 mg/kg, route oral; conditions: in vivo, po; how it was run: as §1
Streptococcus pyogenes [21] = assay: Minimum inhibitory concentration of the orally administered compound evaluated against Streptococcus pyogenes A1UC1 strain in mice
Staphylococcus sp. [22] = assay: In vitro anti-staphylococcal activity against Staphylococcus species resistant to oxacillin and ofloxacin[47]* expressed as geometric mean; type: functional; how it was run: as §4
Mus musculus [23] = assay: Protective dose of orally administered compound against intraperitoneally-induced septicaemia model (vancomycin resistant Enterococci faecium D3HM3 strain ) in murine; type: functional; conditions: po, read-out: PD50; how it was run: as §2
Enterococcus faecium [24] = assay: Minimum inhibitory concentration of the orally administered compound evaluated against vancomycin resistant Enterococci faecium D3AP9 strain in mice; type: functional
Mus musculus [25] = assay: Protective dose of orally administered compound against intraperitoneally-induced septicaemia model (Streptococcus pneumoniae PW3 strain) in murine; conditions: po, read-out: PD50
Enterococcus faecium [26] = assay: Minimum inhibitory concentration of the orally administered compound evaluated against vancomycin resistant Enterococci faecium D3HM4 strain in mice; type: functional
Streptococcus sp. [27] = assay: In vitro anti-streptococcal activity against Streptococci species (viridans) [25]* expressed as geometric mean; type: functional
Staphylococcus aureus [28] = assay: Minimum inhibitory concentration of the orally administered compound evaluated against Staphylococcus aureus HT-17 strain in mice; type: functional
Enterococcus [29] = assay: Minimum inhibitory concentration evaluated against enterococci species resistant to vancomycin [65]*; type: functional
Mus musculus [30] = assay: Protective dose of orally administered compound against intraperitoneally-induced septicaemia model (Staphylococcus aureus GO3 strain) in murine; type: functional; conditions: po, read-out: PD50; how it was run: as §2
Staphylococcus sp. [31] = assay: Minimum inhibitory concentration evaluated against Staphylococcus species resistant to oxacillin and ofloxacin [47]*; type: functional; how it was run: as §4
Streptococcus pyogenes [32] = assay: Tested for in vitro antibacterial activity against Streptococcus pyogenes O2A1UC1 phenotype; type: functional
pneumococci = assay: In vitro anti-streptococcal activity against pneumococci resistant to penicillin [29]* expressed as geometric mean; type: functional
Staphylococcus sp. [33] = assay: Minimum inhibitory concentration evaluated against Staphylococcus species [91]*; type: functional; how it was run: as §4
Staphylococcus sp. [34] = assay: In vitro anti-staphylococcal activity against Staphylococcus species resistant to ofloxacin [59]* expressed as geometric mean; type: functional; how it was run: as §4
Enterococcus [35] = assay: In vitro anti-enterococcal activity against enterococci species resistant to vancomycin and teicoplanin [17]* expressed as geometric mean; type: functional
Mus musculus [36] = assay: Protective dose of orally administered compound against intraperitoneally-induced septicaemia model (Streptococcus pyogenes A1UC1 strain) in murine; conditions: po, read-out: PD50
[37] = Minimum inhibitory concentration of the orally administered compound evaluated against […] PW3 strain in mice; type: functional
Staphylococcus sp. [38] = assay: In vitro anti-staphylococcal activity against Staphylococcus species resistant to oxacillin [66]* expressed as geometric mean; type: functional; how it was run: as §4
Streptococcus sp. [39] = assay: In vitro anti-streptococcal activity against Streptococci species [38]* expressed as geometric mean; type: functional
Streptococcus sp. [40] = assay: Minimum inhibitory concentration evaluated against Streptococci species (viridans) [25]*; type: functional
Enterococcus [41] = assay: Minimum inhibitory concentration evaluated against enterococci species susceptible to vancomycin [26]*; type: functional
Staphylococcus aureus [42] = assay: Tested for in vitro antibacterial activity against Staphylococcus aureus 011 HT1 novobiocin resistance phenotype; type: functional
Enterococcus faecium [43] = assay: Minimum inhibitory concentration of the orally administered compound evaluated against vancomycin resistant Enterococci faecium D3HM3 strain in mice; type: functional
Staphylococcus aureus [44] = assay: Minimum inhibitory concentration of the orally administered compound evaluated against Staphylococcus aureus HT-18 strain in mice; type: functional
[45] = Tested for bioavailability of the compound; type: ADME, organism-based; conditions: mouse, in vivo; how it was run: as §1
Staphylococcus sp. [46] = assay: Minimum inhibitory concentration evaluated against Staphylococcus species resistant to oxacillin [66]*; type: functional; how it was run: as §4
[47] = tested on: Staphylococcus epidermidis; assay: Tested for in vitro antibacterial activity against Staphylococcus epidermidis 012GO42 oxacillin resistance phenotype; type: functional
Staphylococcus aureus [48] = assay: Tested for in vitro antibacterial activity against Staphylococcus aureus 011 HT3 phenotype; type: functional
Staphylococcus aureus [49] = assay: IC50 was determined for gyrase B of Staphylococcus aureus against novobiocin (0.5 mg/mL) as reference; IC50nov/IC50comp
Enterococcus faecium [50] = assay: Minimum inhibitory concentration of the orally administered compound evaluated against Enterococci faecium D3HT7 strain in mice; type: functional
Mus musculus [51] = assay: Protective dose of orally administered compound against intraperitoneally-induced septicaemia model (Enterococci faecium D3HT7 strain ) in murine; type: functional; conditions: po, read-out: PD50; how it was run: as §2
Mus musculus [52] = assay: Protective dose of orally administered compound against intraperitoneally-induced septicaemia model (Staphylococcus aureus HT18) in murine; type: functional; conditions: po, read-out: PD50; how it was run: as §2
Staphylococcus aureus [53] = assay: Tested for in vitro antibacterial activity against Staphylococcus aureus 011 GO64 ofloxacin oxacillin erythromycin resistance phenotype; type: functional

For C#CCONC(=O)O[C@H]1[C@@H](O)[C@H](Oc2ccc3c(=O)c(/C(C)=N/OC)c(O)oc3c2C)OC2(CCCC2)[C@@H]1OC, the Cmax [1] was 5400 ng/mL, the ED50 (Mus musculus [2]) was 1 mg/kg and the ED50 (Mus musculus [3]) was 27.7 mg/kg. For the same compound, the MIC90 [4] was 0.3 µg/mL (≈ 0.535 µM), the MIC (Staphylococcus aureus [5]) was 0.3 µg/mL (≈ 0.535 µM) and the MIC (Enterococcus faecium [6]) was 0.15 µg/mL (≈ 0.268 µM). The ED50 (Mus musculus [7]) was 77 mg/kg, the MIC (Enterococcus faecium [8]) was 0.15 µg/mL (≈ 0.268 µM) and the MIC (Staphylococcus aureus [9]) was 0.08 µg/mL (≈ 0.143 µM). For the same compound, the ED50 (Mus musculus [10]) was 40 mg/kg, the MIC (Enterococcus faecalis) was 0.3 µg/mL (≈ 0.535 µM) and the GM (Staphylococcus sp. [11]) was 0.099. For the same compound, the GM (Enterococcus [12]) was 0.26, the MIC90 (Staphylococcus sp. [13]) was 0.15 µg/mL (≈ 0.268 µM) and the ED50 (Mus musculus [14]) was 44 mg/kg. For the same compound, the MIC90 (Enterococcus [15]) was 0.3 µg/mL (≈ 0.535 µM), the ED50 (Mus musculus [16]) was 2.8 mg/kg and the ED50 (Mus musculus [17]) was 10 mg/kg. For the same compound, the MIC90 (Streptococcus sp. [18]) was 1.2 µg/mL (≈ 2.14 µM), the half-life [19] was 2.5 h and the Tmax [20] was 0.5 h. For the same compound, the MIC (Streptococcus pyogenes [21]) was 0.15 µg/mL (≈ 0.268 µM), the GM (Staphylococcus sp. [22]) was 0.081 and the ED50 (Mus musculus [23]) was 32 mg/kg. The MIC (Enterococcus faecium [24]) was 0.6 µg/mL (≈ 1.07 µM), the ED50 (Mus musculus [25]) was 8.5 mg/kg and the MIC (Enterococcus faecium [26]) was 0.6 µg/mL (≈ 1.07 µM). For the same compound, the GM (Streptococcus sp. [27]) was 0.59, the MIC (Staphylococcus aureus [28]) was 0.15 µg/mL (≈ 0.268 µM) and the MIC90 (Enterococcus [29]) was 0.6 µg/mL (≈ 1.07 µM). It also gave an ED50 (Mus musculus [30]) of 7.1 mg/kg, an MIC90 (Staphylococcus sp. [31]) of 0.15 µg/mL (≈ 0.268 µM) and an MIC (Streptococcus pyogenes [32]) of 0.15 µg/mL (≈ 0.268 µM). For the same compound, the GM (pneumococci) was 0.12, the MIC90 (Staphylococcus sp. [33]) was 0.15 µg/mL (≈ 0.268 µM) and the GM (Staphylococcus sp. [34]) was 0.082. It also gave a GM (Enterococcus [35]) of 0.16, an ED50 (Mus musculus [36]) of 37.6 mg/kg and an MIC [37] of 1.2 µg/mL (≈ 2.14 µM). It also gave a GM (Staphylococcus sp. [38]) of 0.097, a GM (Streptococcus sp. [39]) of 0.47 and an MIC90 (Streptococcus sp. [40]) of 1.2 µg/mL (≈ 2.14 µM). For the same compound, the MIC90 (Enterococcus [41]) was 1.2 µg/mL (≈ 2.14 µM), the MIC (Staphylococcus aureus [42]) was 1.2 µg/mL (≈ 2.14 µM) and the MIC (Enterococcus faecium [43]) was 0.08 µg/mL (≈ 0.143 µM). The MIC (Staphylococcus aureus [44]) was under 0.04 µg/mL, the bioavailability [45] was 62% and the MIC90 (Staphylococcus sp. [46]) was 0.15 µg/mL (≈ 0.268 µM). The MIC [47] was under 0.04 µg/mL, the MIC (Staphylococcus aureus [48]) was under 0.04 µg/mL and the Ratio (Staphylococcus aureus [49]) was 2.6. The MIC (Enterococcus faecium [50]) was 0.15 µg/mL (≈ 0.268 µM), the ED50 (Mus musculus [51]) was 112 mg/kg and the ED50 (Mus musculus [52]) was 5.6 mg/kg.
Compound C#CCONC(=O)O[C@H]1[C@@H](O)[C@H](Oc2ccc3c(=O)c(/C(C)=N/OC)c(O)oc3c2C)OC2(CCCCC2)[C@@H]1OC has an MIC (Enterococcus faecium [8]) of 0.15 µg/mL (≈ 0.261 µM), an MIC (Streptococcus pyogenes [32]) of 0.6 µg/mL (≈ 1.04 µM) and an MIC (Staphylococcus aureus [42]) of 0.6 µg/mL (≈ 1.04 µM). It also gave an MIC [47] of under 0.04 µg/mL, an MIC (Staphylococcus aureus [48]) of under 0.04 µg/mL and a Ratio (Staphylococcus aureus [49]) of 2.6. It also gave an MIC (Staphylococcus aureus [53]) of 0.15 µg/mL (≈ 0.261 µM).
